# Laboratory results as given in ChEMBL document CHEMBL1149311, “Synthesis and antitumor activity of methyltriazene prodrugs simultaneously releasing DNA-methylating agents and the antiresistance drug O(6)-benzylguanine” (J Med Chem, 2004).
# Assays:
# HL-60 = experiment: Antitumor activity against human HL60 cells; assay type: functional
# Method in brief: (§1)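 Tested in the NCI in vitro disease-oriented human tumor cell screen. The endpoints are IC50 (molar concentration giving 50% growth inhibition), TGI (total growth inhibition) and LC50 (50% net cell death). The maximal concentration tested was 100 μM. Subpanel values are means of several individual cell lines.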
# K562 = experiment: Antitumor activity against human K562 cells; assay type: functional; method in brief: as §1
# EKVX = experiment: Antitumor activity against human EKVX cells; assay type: functional; method in brief: as §1
# HOP-62 = experiment: Antitumor activity against human HOP62 cells; assay type: functional; method in brief: as §1
# NCI-H322M = experiment: Antitumor activity against human NCI-H322M cells; assay type: functional; method in brief: as §1
# NCI-H460 = experiment: Antitumor activity against human NCI-H460 cells; assay type: functional; method in brief: as §1
# HCT-15 = experiment: Antitumor activity against human HCT15 cells; assay type: functional; method in brief: as §1
# KM12 = experiment: Antitumor activity against human KM12 cells; assay type: functional; method in brief: as §1
# SW-620 = experiment: Antitumor activity against human SW620 cells; assay type: functional
# Method in brief: (§2)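 NCI in vitro disease-oriented tumour cell line screen. Read-outs are IC50 (molar concentration giving 50% growth inhibition), TGI (molar concentration giving total inhibition of net growth) and LC50 (molar concentration giving 50% net cell death). The maximal concentration tested was 100 μM.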
# SF-268 = experiment: Antitumor activity against human SF268 cells; assay type: functional; method in brief: as §1
# SF-295 = experiment: Antitumor activity against human SF295 cells; assay type: functional; method in brief: as §1
# SNB-19 = experiment: Antitumor activity against human SNB19 cells; assay type: functional; method in brief: as §1
# SNB-75 = experiment: Antitumor activity against human SNB75 cells; assay type: functional; method in brief: as §2
# U-251 = experiment: Antitumor activity against human U251 cells; assay type: functional; method in brief: as §2
# [1] = Antitumor activity against human LOX IMV1 cells; assay type: functional, cell-based; method in brief: as §1
# M14 = experiment: Antitumor activity against human M14 cells; assay type: functional; method in brief: as §1
# SK-MEL-2 = experiment: Antitumor activity against human SK-MEL-2 cells; assay type: functional; method in brief: as §1
# UACC-257 = experiment: Antitumor activity against human UACC257 cells; assay type: functional; method in brief: as §2
# OVCAR-3 = experiment: Antitumor activity against human OVCAR-3 cells; assay type: functional; method in brief: as §1
# OVCAR-4 = experiment: Antitumor activity against human OVCAR4 cells; assay type: functional; method in brief: as §1
# SK-OV-3 = experiment: Antitumor activity against human SKOV3 cells; assay type: functional; method in brief: as §1
# 786-0 = experiment: Antitumor activity against human 786-0 cells; assay type: functional; method in brief: as §1
# CAKI-1 = experiment: Antitumor activity against human CAKI1 cells; assay type: functional; method in brief: as §1
# UO-31 = experiment: Antitumor activity against human UO31 cells; assay type: functional; method in brief: as §2
# PC-3 = experiment: Antitumor activity against human PC3 cells; assay type: functional; method in brief: as §1
# DU-145 = experiment: Antitumor activity against human DU145 cells; assay type: functional; method in brief: as §1
# MCF7 = experiment: Antitumor activity against human MCF7 cells; assay type: functional; method in brief: as §1
# MDA-MB-231 = experiment: Antitumor activity against human MDA-MB-231 cells; assay type: functional; method in brief: as §1
# Hs-578T = experiment: Antitumor activity against human HS578T cells; assay type: functional; method in brief: as §1
# MDA-MB-435 = experiment: Antitumor activity against human MDA-MB-435 cells; assay type: functional; method in brief: as §1
# BT-549 = experiment: Antitumor activity against human BT549 cells; assay type: functional; method in brief: as §1
# T47D = experiment: Antitumor activity against human T47D cells; assay type: functional; method in brief: as §2
# [2] = Half life of hydrolysis in deuterated phosphate buffer at pD 7.8; conditions: deuterated phosphate buffer, pH 7.8
# SK-MEL-28 = experiment: Antitumor activity against human SK-MEL-28 cells; assay type: functional; method in brief: as §1
# NCI [3] = experiment: Antitumor activity against human NCI leukemia cell line panel; assay type: functional, cell-based; method in brief: as §1
# [4] = system: Non-small cell lung cancer cell line; experiment: Antitumor activity against human NCI non-small cell lung cancer cell line panel; assay type: functional, cell-based; method in brief: as §1
# NCI [5] = experiment: Antitumor activity against human NCI colon cancer cell line panel; assay type: functional, cell-based; method in brief: as §1
# NCI [6] = experiment: Antitumor activity against human NCI CNS cancer cell line panel; assay type: functional, cell-based; method in brief: as §1
# NCI [7] = experiment: Antitumor activity against NCI human melanoma cell line panel; assay type: functional, cell-based; method in brief: as §1
# NCI [8] = experiment: Antitumor activity against human NCI renal cancer cell line panel; assay type: functional, cell-based; method in brief: as §1
# HOP-92 = experiment: Antitumor activity against human HOP92 cells; assay type: functional; method in brief: as §1
# [9] = read-out: Log LC50 (the source's name) (converted)
smiles,measurement,setting,value
CN(/N=N/c1nc(OCc2ccccc2)c2nc[nH]c2n1)C(=O)N(C)/N=N/c1nc(OCc2ccccc2)c2nc[nH]c2n1,GI50,HL-60,63.1 µM
same,CC50,HL-60; [9],> 100 µM
same,TGI,HL-60; read-out: Log TGI (converted),> 100 µM
same,GI50,K562,75.9 µM
same,CC50,K562; [9],> 100 µM
same,TGI,K562; read-out: Log TGI (converted),> 100 µM
same,GI50,EKVX,38 µM
same,CC50,EKVX; [9],> 100 µM
same,TGI,EKVX; read-out: Log TGI (converted),> 100 µM
same,GI50,HOP-62,95.5 µM
same,LC50,HOP-62,> 100 µM
same,TGI,HOP-62; read-out: Log TGI (converted),> 100 µM
same,GI50,NCI-H322M,41.7 µM
same,CC50,NCI-H322M; [9],> 100 µM
same,TGI,NCI-H322M; read-out: Log TGI (converted),> 100 µM
same,GI50,NCI-H460,26.3 µM
same,CC50,NCI-H460; [9],> 100 µM
same,TGI,NCI-H460; read-out: Log TGI (converted),> 100 µM
same,GI50,HCT-15,35.5 µM
same,CC50,HCT-15; [9],> 100 µM
same,TGI,HCT-15; read-out: Log TGI (converted),> 100 µM
same,GI50,KM12,85.1 µM
same,CC50,KM12; [9],> 100 µM
same,TGI,KM12; read-out: Log TGI (converted),> 100 µM
same,GI50,SW-620,72.4 µM
same,CC50,SW-620; [9],> 100 µM
same,TGI,SW-620; read-out: Log TGI (converted),> 100 µM
same,GI50,SF-268,47.9 µM
same,CC50,SF-268; [9],> 100 µM
same,TGI,SF-268; read-out: Log TGI (converted),> 100 µM
same,GI50,SF-295,32.4 µM
same,CC50,SF-295; [9],> 100 µM
same,TGI,SF-295; read-out: Log TGI (converted),> 100 µM
same,GI50,SNB-19,> 100 µM
same,LC50,SNB-19,> 100 µM
same,TGI,SNB-19; read-out: Log TGI (converted),> 100 µM
same,GI50,SNB-75,> 100 µM
same,CC50,SNB-75; [9],> 100 µM
same,TGI,SNB-75; read-out: Log TGI (converted),> 100 µM
same,GI50,U-251,50.1 µM
same,CC50,U-251; [9],> 100 µM
same,TGI,U-251; read-out: Log TGI (converted),> 100 µM
same,GI50,[1],37.2 µM
same,CC50,[1]; [9],> 100 µM
same,TGI,[1]; read-out: Log TGI (converted),> 100 µM
same,GI50,M14,70.8 µM
same,CC50,M14; [9],> 100 µM
same,TGI,M14; read-out: Log TGI (converted),> 100 µM
same,GI50,SK-MEL-2,64.6 µM
same,CC50,SK-MEL-2; [9],> 100 µM
same,TGI,SK-MEL-2; read-out: Log TGI (converted),> 100 µM
same,GI50,UACC-257,55 µM
same,CC50,UACC-257; [9],> 100 µM
same,TGI,UACC-257; read-out: Log TGI (converted),> 100 µM
same,GI50,OVCAR-3,34.7 µM
same,LC50,OVCAR-3,> 100 µM
same,TGI,OVCAR-3; read-out: Log TGI (converted),> 100 µM
same,GI50,OVCAR-4,> 100 µM
same,CC50,OVCAR-4; [9],> 100 µM
same,TGI,OVCAR-4; read-out: Log TGI (converted),> 100 µM
same,GI50,SK-OV-3,41.7 µM
same,CC50,SK-OV-3; [9],> 100 µM
same,TGI,SK-OV-3; read-out: Log TGI (converted),> 100 µM
same,GI50,786-0,60.3 µM
same,LC50 (concentration giving 50% net cell death),786-0,> 100 µM
same,TGI,786-0; read-out: Log TGI (converted),> 100 µM
same,GI50,CAKI-1,17 µM
same,CC50,CAKI-1; [9],> 100 µM
same,TGI,CAKI-1; read-out: Log TGI (converted),63.1 µM
same,GI50,UO-31,36.3 µM
same,CC50,UO-31; [9],> 100 µM
same,TGI,UO-31; read-out: Log TGI (converted),> 100 µM
same,GI50,PC-3,40.7 µM
same,CC50,PC-3; [9],> 100 µM
same,TGI,PC-3; read-out: Log TGI (converted),> 100 µM
same,GI50,DU-145,38.9 µM
same,CC50,DU-145; [9],> 100 µM
same,TGI,DU-145; read-out: Log TGI (converted),> 100 µM
same,GI50,MCF7,42.7 µM
same,CC50,MCF7; [9],> 100 µM
same,TGI,MCF7; read-out: Log TGI (converted),> 100 µM
same,GI50,MDA-MB-231,40.7 µM
same,CC50,MDA-MB-231; [9],> 100 µM
same,TGI,MDA-MB-231; read-out: Log TGI (converted),> 100 µM
same,pKP,Hs-578T,>4
same,GI50,"Hs-578T; Homo sapiens, Hs-578T",25.1 µM
same,CC50,"Hs-578T; Homo sapiens, Hs-578T, read-out: Log LC50 (the source's name) (converted)",> 100 µM
same,TGI,"Hs-578T; Homo sapiens, Hs-578T, read-out: Log TGI (converted)",85.1 µM
same,GI50,MDA-MB-435,49 µM
same,CC50,MDA-MB-435; [9],> 100 µM
same,TGI,MDA-MB-435; read-out: Log TGI (converted),> 100 µM
same,GI50,BT-549,36.3 µM
same,CC50,BT-549; [9],> 100 µM
same,TGI,BT-549; read-out: Log TGI (converted),> 100 µM
same,GI50,T47D,39.8 µM
same,CC50,T47D; [9],> 100 µM
same,TGI,T47D; read-out: Log TGI (converted),> 100 µM
same,half-life,[2],7.17 h
same,GI50,SK-MEL-28,> 100 µM
same,CC50,SK-MEL-28; [9],> 100 µM
same,TGI,SK-MEL-28; read-out: Log TGI (converted),> 100 µM
same,IC50,NCI [3],55 µM
same,TGI,NCI [3],> 100 µM
same,CC50,NCI [3]; read-out: LC50 (the source's name),> 100 µM
same,IC50,[4],42 µM
same,TGI,[4],> 100 µM
same,IC50,NCI [5],45 µM
same,TGI,NCI [5],> 100 µM
same,IC50,NCI [6],55 µM
same,TGI,NCI [6],> 100 µM
same,IC50,NCI [7],47 µM
same,TGI,NCI [7],93 µM
same,IC50,NCI [8],36 µM
same,TGI,NCI [8],87 µM
same,GI50,HOP-92,30.2 µM
same,CC50,HOP-92; [9],> 100 µM
same,TGI,HOP-92; read-out: Log TGI (converted),> 100 µM
